This passage reports IC50 and DNA unwinding concentration results from ChEMBL document CHEMBL1131155, “Design of new topoisomerase II inhibitors based upon a quinobenzoxazine self-assembly model” (J Med Chem, 1998).

One assay concerns the target DNA topoisomerase II (Homo sapiens, UniProt P11388+Q02880). In words: Inhibition of topoisomerase II as conversion of catenated to decatenated KDNA. Format: protein assay. The procedure, abridged: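 kDNA (0.25 μg) preincubated 10 min with varied compound levels in 50 mM Tris-HCl pH 8, 120 mM KCl, 10 mM MgCl₂, 0.5 mM ATP and DTT. Then 2 units human topo II (170-kDa form) added, 37 °C for 30 min. Stopped with sarkosyl stop buffer. Products resolved on 1% agarose with ethidium bromide and quantified by fluorescence scanning.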

For the next assay, the system named is Raji. Put plainly: The compound was tested for the concentration to inhibit 50% of Raji lymphoma cells. Format: functional, cell-based. The following applies: Homo sapiens. Put shortly:
(§1)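 Exponentially growing cells seeded on day 0. Graded compound concentrations added in duplicate on day 1, then incubated at 37 °C. MTT (1 mg/mL in PBS) given for 4 h at 37 °C and formazan dissolved in 0.4 N HCl/isopropanol. Absorbance read at 570 nm against a 630 nm reference. IC50 derived from the dose-response curve.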

In another assay the test system is NCI-H226. Put plainly: The compound was tested for the concentration to inhibit 50% of H226 non-small cell lung cells. Format: functional, cell-based. The settings on record: Homo sapiens. Put shortly: as §1
The subject of another assay is B16. Put plainly: The compound was tested for the concentration to inhibit 50% of B16 murine melanoma cells. Format: functional, cell-based. The settings on record: Mus musculus. Put shortly: as §1
In a further assay the test system is DU-145. Put plainly: The compound was tested for the concentration to inhibit 50% of DU-145 prostate cells. Format: functional, cell-based. The settings on record: Homo sapiens. The procedure, abridged: as §1
The subject of another assay is Nucleic Acid. In words: Tested for the DNA unwinding concentration that causes a shift of the topoisomers from the original to the middle position between the relaxed and the supercoiled bands. The assay is classed as functional. The procedure, abridged:
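Supercoiled pHOT1 DNA (0.25 μg) relaxed with 5 units topo I, 37 °C for 30 min. Drug at various concentrations then added and incubated a further 30 min. Stopped with 1% SDS, proteinase K treatment at 56 °C, and chloroform-isoamyl alcohol extraction. Topoisomers run on 1% agarose in TPE with 0.2 μg/mL chloroquine, 10 V for 20 h. Gel post-stained with ethidium and scanned.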

The test system of a further assay is HT-29. Put plainly: The compound was tested for the concentration to inhibit 50% of HT-29 colon cells. The assay is classed as functional, cell-based. The settings on record: Homo sapiens. The procedure, abridged: as §1
The subject of another assay is MDA-MB-231. In words: The compound was tested for the concentration to inhibit 50% of MDA-231 breast cancer cell lines. Format: functional, cell-based. The following applies: Homo sapiens. Put shortly: as §1

Molecules are shown by their SMILES. Some results are limits rather than exact numbers.

Consider `N[C@@H]1CCN(c2c(F)cc3c(=O)c(C(=O)O)cn4c3c2Oc2ccc3ccccc3c2-4)C1`, for which the IC50 – broadly, the concentration at which inhibition is half-maximal – against DNA topoisomerase II amounted to 1.22 µM; with Raji, 0.16 µM; with NCI-H226, 2.4 µM; in the assay on B16 it was 0.68 µM; in the assay on DU-145 it was 0.36 µM; in the assay with HT-29, 0.36 µM. Also, in the assay on MDA-MB-231, the IC50 was 0.35 µM. Further, the DNA unwinding concentration in the assay with Nucleic Acid was 35 µM.
For `O=C(O)c1cn2c3c(c(N4CCNCC4)c(F)cc3c1=O)Oc1cc3ccccc3cc1-2`, the IC50 at DNA topoisomerase II is 0.64 µM; in the assay on Raji it was 0.0072 µM; in the assay on NCI-H226, greater than 100 µM; in the assay on B16, 0.045 µM; in the assay with DU-145, 0.075 µM; in the assay on HT-29 it was 6.8 µM. Besides, the IC50 in the assay with MDA-MB-231 was greater than 1000 µM. For the same compound, the DNA unwinding concentration in the assay on Nucleic Acid was greater than 100 µM.
For the compound `O=C(O)c1cn2c3c(c(N4CCNCC4)c(F)cc3c1=O)Oc1c-2ccc2ccccc12`, the IC50 was 1.84 µM at DNA topoisomerase II; 0.21 µM with Raji; 0.2 µM with NCI-H226; 0.65 µM in the assay with B16; 0.14 µM in the assay with DU-145; 0.36 µM in the assay with HT-29. Moreover, it took 0.38 µM to reach half-maximal inhibition with MDA-MB-231 (IC50). For the same compound, the DNA unwinding concentration with Nucleic Acid was greater than 100 µM.
Take `O=C(O)c1cn2c3c(c(N4CCNCC4)c(F)cc3c1=O)Oc1ccc3ccccc3c1-2`: the IC50 worked out at 9.6 µM against DNA topoisomerase II; 0.8 µM in the assay on Raji; 2.1 µM with NCI-H226; 2.1 µM in the assay on B16; 0.84 µM in the assay on DU-145; 2 µM with HT-29. Moreover, in the assay with MDA-MB-231, the IC50 is 2.2 µM. The DNA unwinding concentration with Nucleic Acid was greater than 100 µM.
In the case of `NC1CCN(c2c(F)cc3c(=O)c(C(=O)O)cn4c3c2Oc2ccc3ccccc3c2-4)C1` (stereo unspecified), the IC50 at DNA topoisomerase II worked out at 0.77 µM; in the assay with Raji it was 0.086 µM; in the assay on NCI-H226 it was 0.14 µM; in the assay on B16, 0.44 µM; with DU-145, 0.2 µM; in the assay on HT-29, 0.18 µM. Besides, the IC50 in the assay with MDA-MB-231 came to 0.15 µM.
Turning to `N[C@@H]1CCN(c2c(F)cc3c(=O)c(C(=O)O)cn4c3c2Oc2c-4ccc3ccccc23)C1`, the IC50 stood at 0.24 µM on DNA topoisomerase II; 0.034 µM with Raji; 0.013 µM in the assay on NCI-H226; 0.02 µM in the assay with B16; 0.03 µM in the assay with DU-145; 0.026 µM with HT-29. The compound also returned an IC50 in the assay on MDA-MB-231 of 0.005 µM. Moreover, the DNA unwinding concentration in the assay with Nucleic Acid amounted to 3 µM.
As to `NC1CCN(c2c(F)cc3c(=O)c(C(=O)O)cn4c3c2Oc2c-4ccc3ccccc23)C1` (stereo unspecified), the IC50 worked out at 0.55 µM on DNA topoisomerase II; 0.018 µM in the assay on Raji; 0.022 µM in the assay with NCI-H226; 0.04 µM in the assay with B16; 0.017 µM in the assay on DU-145; 0.03 µM in the assay on HT-29. In addition, in the assay on MDA-MB-231, the IC50 turned out to be 0.027 µM.
Take `N[C@@H]1CCN(c2c(F)cc3c(=O)c(C(=O)O)cn4c3c2Oc2cc3ccccc3cc2-4)C1`: the IC50 on DNA topoisomerase II is 0.42 µM; in the assay on Raji, 0.032 µM; in the assay with NCI-H226 it was 0.022 µM; with B16, 0.14 µM; in the assay with DU-145 it was 0.048 µM; in the assay on HT-29, 0.022 µM. Moreover, the IC50 in the assay on MDA-MB-231 amounted to 0.021 µM. The DNA unwinding concentration in the assay with Nucleic Acid worked out at 15 µM.
Turning to `NC1CCN(c2c(F)cc3c(=O)c(C(=O)O)cn4c3c2Oc2cc3ccccc3cc2-4)C1` (stereo unspecified), the IC50 against DNA topoisomerase II was determined as 0.77 µM; in the assay on Raji, 0.038 µM; with NCI-H226, 0.004 µM; with B16, 0.1 µM; with DU-145, 0.025 µM; with HT-29, 0.028 µM. Besides, in the assay with MDA-MB-231, the IC50 was determined as 0.023 µM.
On to `N[C@H]1CCN(c2c(F)cc3c(=O)c(C(=O)O)cn4c3c2Oc2c-4ccc3ccccc23)C1`, for which the IC50 against DNA topoisomerase II was 0.49 µM; in the assay with Raji it was 0.02 µM; in the assay on NCI-H226, 0.027 µM; in the assay with B16, 0.18 µM; with DU-145 it was 0.064 µM; with HT-29 it was 0.051 µM. Besides, the midpoint of inhibition with MDA-MB-231, the IC50, lay at 0.084 µM. Moreover, in the assay with Nucleic Acid, the DNA unwinding concentration was found to be 10 µM.
Consider `N[C@H]1CCN(c2c(F)cc3c(=O)c(C(=O)O)cn4c3c2Oc2cc3ccccc3cc2-4)C1`, for which the IC50 against DNA topoisomerase II turned out to be 0.44 µM; in the assay with Raji it was 0.029 µM; with NCI-H226, 0.014 µM; with B16, 0.02 µM; with DU-145, 0.03 µM; with HT-29, 0.023 µM. Further, the IC50 with MDA-MB-231 is 0.01 µM. Also, the DNA unwinding concentration in the assay on Nucleic Acid was 13 µM.
Take `N[C@H]1CCN(c2c(F)cc3c(=O)c(C(=O)O)cn4c3c2Oc2ccccc2-4)C1`: the IC50 at DNA topoisomerase II was 0.51 µM; with Raji, 0.05 µM; in the assay with NCI-H226, 0.09 µM; in the assay with B16, 0.17 µM; in the assay with DU-145, 0.16 µM; with HT-29, 0.16 µM. This compound also came in with an IC50 in the assay with MDA-MB-231 of 0.16 µM. Also, the DNA unwinding concentration in the assay with Nucleic Acid was 50 µM.
With `N[C@H]1CCN(c2c(F)cc3c(=O)c(C(=O)O)cn4c3c2Oc2ccc3ccccc3c2-4)C1`, the IC50 turned out to be 0.72 µM at DNA topoisomerase II; 0.082 µM with Raji; 0.13 µM in the assay on NCI-H226; 0.13 µM in the assay on B16; 0.14 µM in the assay on DU-145; 0.27 µM in the assay on HT-29. Further, the IC50 in the assay with MDA-MB-231 came to 0.19 µM. Further, the DNA unwinding concentration with Nucleic Acid is 19 µM.
